# Legend:
# Assay type in all cases: functional
# Trichophyton rubrum [1] = experiment: Antifungal activity against Trichophyton rubrum AUMC 1804 assessed as diameter of growth inhibition zone at 20 mg/ml at 28 degC after 7 days; conditions: AUMC 1804, 168 h, read-out: DIZ
# Method in brief: (§1)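 Inocula: each fungus grown 7 days in Sabouraud's dextrose broth (30 ml per flask). Plates were 10 cm Petri dishes with 1 ml microbial suspension and 15 ml Sabouraud's dextrose agar each. Compound solutions were applied and the diameter of the growth inhibition zone was recorded.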
# Pseudomonas aeruginosa = experiment: Antibacterial activity against Pseudomonas aeruginosa AUMC B-73 g assessed as diameter of growth inhibition zone at 20 mg/ml at 28 degC after 48 hrs; conditions: read-out: DIZ
# Method in brief: (§2)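 Inocula: each bacterial strain grown 48 h in nutrient broth (30 ml per flask). For the assay, 1 ml microbial suspension and 15 ml nutrient agar were poured into each 10 cm Petri plate, compound solutions were applied, and the diameter of the inhibition zone was read.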
# Escherichia coli = experiment: Antibacterial activity against Escherichia coli AUMC B-53 assessed as diameter of growth inhibition zone at 20 mg/ml at 28 degC after 48 hrs; conditions: AUMC B-53, 48 h, read-out: DIZ; method in brief: as §2
# Candida albicans = experiment: Antifungal activity against Candida albicans AUMC 418 assessed as diameter of growth inhibition zone at 20 mg/ml at 28 degC after 7 days; conditions: AUMC 418, 168 h, read-out: DIZ; method in brief: as §1
# Geotrichum candidum = experiment: Antifungal activity against Geotrichum candidum AUMC 226 assessed as diameter of growth inhibition zone at 20 mg/ml at 28 degC after 7 days; conditions: AUMC 226, 168 h, read-out: DIZ; method in brief: as §1
# Fusarium oxysporum = experiment: Antifungal activity against Fusarium oxysporum AUMC 5119 assessed as diameter of growth inhibition zone at 20 mg/ml at 28 degC after 7 days; conditions: AUMC 5119, 168 h, read-out: DIZ; method in brief: as §1
# [2] = test system: Scopulariopsis brevicaulis; experiment: Antifungal activity against Scopulariopsis brevicaulis AUMC 729 assessed as diameter of growth inhibition zone at 20 mg/ml at 28 degC after 7 days; conditions: AUMC 729, 168 h, read-out: DIZ; method in brief: as §1
# Bacillus cereus = experiment: Antibacterial activity against Bacillus cereus AUMC B-52 assessed as diameter of growth inhibition zone at 20 mg/ml at 28 degC after 48 hrs; conditions: AUMC B-52, 48 h, read-out: DIZ; method in brief: as §2
# Staphylococcus aureus = experiment: Antibacterial activity against Staphylococcus aureus AUMC B-54 assessed as diameter of growth inhibition zone at 20 mg/ml at 28 degC after 48 hrs; conditions: AUMC B-54, 48 h, read-out: DIZ; method in brief: as §2
# Aspergillus flavus [3] = experiment: Antifungal activity against Aspergillus flavus AUMC 1276 assessed as diameter of growth inhibition zone at 20 mg/ml at 28 degC after 7 days; conditions: AUMC 1276, 168 h, read-out: DIZ; method in brief: as §1
# Micrococcus luteus = experiment: Antibacterial activity against Micrococcus luteus AUMC B-112 assessed as diameter of growth inhibition zone at 20 mg/ml at 28 degC after 48 hrs; conditions: AUMC B-112, 48 h, read-out: DIZ; method in brief: as §2
# Serratia marcescens = experiment: Antibacterial activity against Serratia marcescens AUMC B-55 assessed as diameter of growth inhibition zone at 20 mg/ml at 28 degC after 48 hrs; conditions: AUMC B-55, 48 h, read-out: DIZ; method in brief: as §2
# Trichophyton rubrum [4] = experiment: Antifungal activity against Trichophyton rubrum AUMC 1804 assessed as growth inhibition at 28 degC after 7 days; conditions: for MIC: Trichophyton rubrum, AUMC 1804, 168 h
# Aspergillus flavus [5] = experiment: Antifungal activity against Aspergillus flavus AUMC 3214 assessed as growth inhibition at 28 degC after 7 days; conditions: for MIC: Aspergillus flavus, AUMC 3214, 168 h
SMILES,zone of inhibition at 20000 µg/mL (Trichophyton rubrum [1]) [mm],zone of inhibition at 20000 µg/mL (Pseudomonas aeruginosa) [mm],zone of inhibition at 20000 µg/mL (Escherichia coli) [mm],zone of inhibition at 20000 µg/mL (Candida albicans) [mm],zone of inhibition at 20000 µg/mL (Geotrichum candidum) [mm],zone of inhibition at 20000 µg/mL (Fusarium oxysporum) [mm],zone of inhibition at 20000 µg/mL [2] [mm],zone of inhibition at 20000 µg/mL (Bacillus cereus) [mm],zone of inhibition at 20000 µg/mL (Staphylococcus aureus) [mm],zone of inhibition at 20000 µg/mL (Aspergillus flavus [3]) [mm],zone of inhibition at 20000 µg/mL (Micrococcus luteus) [mm],zone of inhibition at 20000 µg/mL (Serratia marcescens) [mm],diameter of the inhibition zone (DIZ) (Trichophyton rubrum [4]) [mm],MIC (Trichophyton rubrum [4]) [µg/mL],diameter of the inhibition zone (DIZ) (Aspergillus flavus [5]) [mm],MIC (Aspergillus flavus [5]) [µg/mL]
Cc1nn(-c2ccccc2)c2nc3c(nc12)/C(=N/N)c1ccccc1-3,0,0,8,0,0,0,0,0,8,0,0,0,,,,
CCOC(=O)C1S/C(=N\N=C2/c3ccccc3-c3nc4c(nc32)c(C)nn4-c2ccccc2)NC1=O (stereo unspecified),30,8,8,0,10,0,0,0,8,13,0,0,16,300,10,2500
Cc1nn(-c2ccccc2)c2nc3c(nc12)/C(=N/N=C1/NC(=O)CS1)c1ccccc1-3,26,8,8,0,10,0,0,0,10,12,0,0,12,600,10,5000
Cc1nn(-c2ccccc2)c2nc3c(nc12)/C(=N/N=c1/[nH]c(-c2ccccc2)cs1)c1ccccc1-3,30,0,8,0,10,0,0,0,10,16,0,0,14,300,12,2500
Cc1nn(-c2ccccc2)c2nc3c(nc12)Cc1ccccc1-3,0,0,0,0,0,0,0,0,8,0,0,0,,,,
Cc1nn(-c2ccccc2)c2nc3c(nc12)/C(=C/c1ccccc1Cl)c1ccccc1-3,26,8,8,0,0,0,0,0,10,9,0,0,10,600,9,20000
Cc1nn(-c2ccccc2)c2nc3c(nc12)C(=O)c1ccccc1-3,0,0,10,0,0,0,0,0,8,0,0,0,,,,
CCOC(=O)/C(C#N)=C1\c2ccccc2-c2nc3c(nc21)c(C)nn3-c1ccccc1,0,8,8,10,0,0,0,0,8,0,0,0,,,,
Cc1nn(-c2ccccc2)c2nc3c(nc12)/C(=N\O)c1ccccc1-3,0,8,0,0,0,0,0,0,8,0,0,0,,,,
Cc1nn(-c2ccccc2)c2nc3c(nc12)/C(=N\NC(N)=S)c1ccccc1-3,30,0,0,0,17,0,0,0,8,16,0,0,14,300,14,2500
O=C(N[C@H](CO)[C@H](O)c1ccc([N+](=O)[O-])cc1)C(Cl)Cl [CHLORAMPHENICOL],,18,18,,,,,22,18,,20,20,,,,
Clc1ccccc1C(c1ccccc1)(c1ccccc1)n1ccnc1 [CLOTRIMAZOLE],36,,,24,26,20,28,,,44,,,35,80,15,150

# Source: ChEMBL document CHEMBL2331494, “First synthesis and biological evaluation of indeno[2,1-e]pyrazolo[3,4-b]pyrazin-5-one and related derivatives” (2013)
